High-throughput results as filed in PubChem.
Most compounds without a hit are left out; they make up all but 1.8% or so of the library.
FLuc stim CS – firefly luciferase counter-screen for stimulation assays; P08659; ATPlite luciferase biochemical, luminescence, 10 min; 0 = ATP-free wells, 1 = DMSO control; activation factor at 10 µM; 200,000 tested, under 10 active; AID 1027;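 active means luciferase activation factor, scaled between plate controls, of at least 2 with compound at 10 µM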
Target sequence (P08659 whole entry, looked up): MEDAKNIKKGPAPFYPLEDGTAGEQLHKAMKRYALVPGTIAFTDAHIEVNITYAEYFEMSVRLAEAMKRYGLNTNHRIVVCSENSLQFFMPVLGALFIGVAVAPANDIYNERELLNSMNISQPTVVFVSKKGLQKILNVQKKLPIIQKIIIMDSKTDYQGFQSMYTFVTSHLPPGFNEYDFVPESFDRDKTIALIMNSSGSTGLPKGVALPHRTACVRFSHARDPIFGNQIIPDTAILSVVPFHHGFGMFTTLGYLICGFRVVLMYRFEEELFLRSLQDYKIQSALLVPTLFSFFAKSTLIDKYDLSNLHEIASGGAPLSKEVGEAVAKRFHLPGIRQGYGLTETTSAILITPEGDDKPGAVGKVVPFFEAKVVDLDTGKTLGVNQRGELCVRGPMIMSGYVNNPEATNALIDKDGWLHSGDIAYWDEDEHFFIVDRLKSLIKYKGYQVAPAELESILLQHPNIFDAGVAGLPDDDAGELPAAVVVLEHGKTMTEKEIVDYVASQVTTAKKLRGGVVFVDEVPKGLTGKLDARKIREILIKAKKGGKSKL
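Material: Luciferase/luciferin reagent mix; Doses: test compounds dosed from 2 mM stocks in 100% DMSO; Schedule: 10 min incubation after luciferase reagent addition, room temperature; Measured by: luminescence from luciferase reaction; Read-out: luminescence gain marking luciferase activators.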
MIN6 prolif – MIN6 beta-cell proliferation induction; MIN6 cells proliferation, ATPlite luminescence, 48 h; cells starved in 0.2% serum; 100% = growth in 10% serum; proliferation, % at 10 µM; 330,000 tested, 0.29% active;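 active means compounds whose signal lies at least 3.5 SD above the mean of all wells on their plate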;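 further: 0% = DMSO-treated cells in low-serum medium and 100% = 10% serum control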
iPSC survival up – hiPSC single-cell survival enhancement | ATPlite luminescence; 100% = ROCK inhibitor wells, 0% = DMSO | survival enhancement, % at 20 µM | 360,000 tested, 0.044% active | AID 602274; in the data active means survival enhancement above about 18%;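 further: cells exposed to compounds for 16 hours before the ATP read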
FLuc inhib CS – Photinus pyralis luciferase inhibition counter-screen; ATPLite firefly luciferase biochemical luminescence, 10 min; inhibition, % at 10 µM; 200,000 tested, 1.5% active;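 active means inhibition above about 50% when tested at 10 µM, limit read from the data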
PPC-1+TRAIL kill – kills PPC-1 cancer cells in the presence of TRAIL | 220,000 tested, 0.41% active | AID 1443 | PPC-1 cells + TRAIL, ATPLite viability luminescence | cell killing (% activity), % at 4 µM or 5 µM;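 active means cell killing above 50% in the first pass at 4 µM, then a duplicate retest at 5 µM averaging 50% or more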;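 further: plate controls were cells with TRAIL plus DMSO for no effect and medium-only wells lacking cells for full effect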
TRAIL sens C8 – sensitizes caspase-8 expressing cells to TRAIL | AID 624354 | NB7+C8 cells + TRAIL, ATPlite viability luminescence | 360,000 tested, 1% active | inhibition (viability loss, TRAIL sensitization), % at 10 µM;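 active means compounds causing at least 50% loss of cell viability in the single-dose screen, relative to plate controls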
* marks the source's active call; other numbers are inactive results.

Results for CCOc1cccc2cc(-c3cn4cc(C)ccc4n3)c(=O)oc12 ?
FLuc stim CS: 0.3; MIN6 prolif: -5; iPSC survival up: -6; FLuc inhib CS: 68*; PPC-1+TRAIL kill: 46; TRAIL sens C8: 66*

Results for CCc1nc2c(oc3ccccc32)c(=O)[nH]1 ?
FLuc stim CS: 1; MIN6 prolif: -1; iPSC survival up: 0; FLuc inhib CS: 2; PPC-1+TRAIL kill: 22; TRAIL sens C8: 14

What do the screens show for `CN(C)S(=O)(=O)c1ccc(SCC(=O)N2CC(=O)Nc3ccccc32)nc1`?
MIN6 prolif: 4; iPSC survival up: 0; TRAIL sens C8: -20

What do the screens show for `O=C1/C(=C/c2ccc(O)cc2)CCc2ccc([N+](=O)[O-])cc21`?
FLuc stim CS: 1.1; MIN6 prolif: 0; iPSC survival up: -1; FLuc inhib CS: -6; PPC-1+TRAIL kill: 17; TRAIL sens C8: 24

What do the screens show for `COC1=CC(=O)c2c(ccc3ncnc(N)c23)C1=O`?
iPSC survival up: -3; TRAIL sens C8: 92*

Results for CN1CCN(C2=C(NS(=O)(=O)c3cccs3)C(=O)c3ccccc3C2=O)CC1 ?
MIN6 prolif: -3; iPSC survival up: 0; PPC-1+TRAIL kill: -12; TRAIL sens C8: 27

What do the screens show for `Cc1cc(C(=O)Nc2ccccn2)cs1`?
FLuc stim CS: 0.4; MIN6 prolif: -4; iPSC survival up: -3; FLuc inhib CS: 57*; PPC-1+TRAIL kill: 29; TRAIL sens C8: 15

Results for COc1cccc(C=Cc2nccc3ccccc23)c1OC ?
iPSC survival up: -4; TRAIL sens C8: 61*

How did Cc1cccc(OCC(=O)NC2CCCCCC2)c1C do in these assays?
MIN6 prolif: 1; iPSC survival up: 0; TRAIL sens C8: 8

Results for Cc1ccccc1C(=O)Nc1ccccc1C(=O)N/N=C\c1ccco1 ?
FLuc stim CS: 0.8; MIN6 prolif: -1; iPSC survival up: 0; FLuc inhib CS: 23; PPC-1+TRAIL kill: 6; TRAIL sens C8: -1

Results for O=C1C=CC2(C=C1)O[C@H](Cc1ccccc1)[C@@H](Cc1ccccc1)O2 ?
iPSC survival up: -2; TRAIL sens C8: 95*

Results for Cc1ccc(S(=O)(=O)N(C)C)cc1NC(=O)COC(=O)CCC1CCCC1 ?
MIN6 prolif: 3; iPSC survival up: 2; TRAIL sens C8: -7

How did Cc1ccc(NC(=O)Cc2nnc(SCC(=O)NC3=NCCS3)n2C)cc1 do in these assays?
MIN6 prolif: -2; iPSC survival up: 0; TRAIL sens C8: -11

Results for Cc1cc(SCC(=O)N2CCN(C(=O)c3ccco3)CC2)c(C)cc1Br ?
MIN6 prolif: -1; iPSC survival up: 0; TRAIL sens C8: -4

Results for Cc1ccc(-c2nc(-c3ccncc3)no2)cc1Cl ?
MIN6 prolif: -3; iPSC survival up: 0; TRAIL sens C8: 1

How did CC(=O)Oc1ccc(Cn2c(C)c(C(=O)NCCC#N)sc2=O)cc1 do in these assays?
iPSC survival up: 0; TRAIL sens C8: 6

Results for O=C(c1ccccc1)c1cnc(Nc2ccccc2Cl)s1 ?
FLuc stim CS: 0.4; MIN6 prolif: -3; iPSC survival up: -4; FLuc inhib CS: 62*; PPC-1+TRAIL kill: 29; TRAIL sens C8: 31

What do the screens show for `O=C(N(c1ccccc1)c1ccccc1)N(c1ccccc1)c1ccccc1`?
MIN6 prolif: -4; iPSC survival up: 0; PPC-1+TRAIL kill: 19; TRAIL sens C8: 11

What do the screens show for `CCN1CCN(C2=C(NS(=O)(=O)c3ccccc3)C(=O)c3ccccc3C2=O)CC1`?
MIN6 prolif: -8; iPSC survival up: 0; TRAIL sens C8: 61*

Results for CCn1c(C)cs/c1=N\S(=O)(=O)c1ccccc1 ?
MIN6 prolif: -4; iPSC survival up: -1; TRAIL sens C8: -18

Results for Cc1ccc(/C=N/Nc2nc3ccccc3[nH]2)s1 ?
FLuc stim CS: 0.3; MIN6 prolif: -5; iPSC survival up: -3; FLuc inhib CS: 72*; PPC-1+TRAIL kill: 1; TRAIL sens C8: 13

How did Cc1cccc(S(=O)(=O)N2CCC(CO)(Cc3ccccc3)CC2)c1 do in these assays?
FLuc stim CS: 1; MIN6 prolif: -2; iPSC survival up: 0; FLuc inhib CS: -2; PPC-1+TRAIL kill: -4; TRAIL sens C8: 1

Results for Cc1ccc(C(=O)N/C(=C\c2ccc(-c3ccccc3[N+](=O)[O-])o2)C(=O)NCCN(C)C)cc1 ?
MIN6 prolif: -5; iPSC survival up: -1; TRAIL sens C8: 54*

Results for COc1cccc(-c2nc(-c3ccccn3)no2)c1OC ?
FLuc stim CS: 0.7; MIN6 prolif: 0; iPSC survival up: -4; FLuc inhib CS: 25; PPC-1+TRAIL kill: 12; TRAIL sens C8: 12

Results for Cc1noc(C)c1-c1ccc(C(=O)NCc2cccs2)c2occc12 ?
iPSC survival up: 2; TRAIL sens C8: 0

Results for Cc1ccc(NC(=O)CCC(=O)c2cccs2)nc1 ?
MIN6 prolif: -3; iPSC survival up: 0; TRAIL sens C8: 17

What do the screens show for `Cn1ncc2c(O/N=C(\N)c3ccc(C(F)(F)F)cc3)ncnc21`?
MIN6 prolif: -4; iPSC survival up: -1; PPC-1+TRAIL kill: 14; TRAIL sens C8: 95*

Results for COc1ccc(C2N=C(N)N=C(N)N2c2ccc(C)cc2)cc1 (centres undefined) ?
FLuc stim CS: 1; MIN6 prolif: -1; iPSC survival up: 1; FLuc inhib CS: -3; PPC-1+TRAIL kill: 1; TRAIL sens C8: -10

What do the screens show for `CN(C)c1ccc(C=Cc2nccc3ccccc23)cc1`?
iPSC survival up: -1; TRAIL sens C8: 20

What do the screens show for `O/C(=C\c1nc2ccccc2nc1/C=C(\O)c1ccccc1)c1ccccc1`?
FLuc stim CS: 0.3; MIN6 prolif: -6; iPSC survival up: -3; FLuc inhib CS: 73*; PPC-1+TRAIL kill: 13; TRAIL sens C8: -4

What do the screens show for `Cc1csc(NC(=O)Cc2ccc(Br)cc2)n1`?
MIN6 prolif: -1; iPSC survival up: -1; TRAIL sens C8: -19

Results for COc1ccc(C(=O)c2c(N)sc3c2CCN(C)C3)cc1 ?
MIN6 prolif: 8.0*; iPSC survival up: 0; TRAIL sens C8: -3

Results for Cc1cc(/C=C(\C#N)C(=O)N2CCOCC2)c(C)n1C1CCCC1 ?
MIN6 prolif: -2; iPSC survival up: -1; PPC-1+TRAIL kill: 28; TRAIL sens C8: 39

What do the screens show for `O=C1c2ccccc2C(=O)c2c(NCc3cccnc3)cccc21`?
FLuc stim CS: 0.9; MIN6 prolif: -3; iPSC survival up: 0; FLuc inhib CS: 8; PPC-1+TRAIL kill: 15; TRAIL sens C8: 7
